This note sets out measurements from ChEMBL document CHEMBL1154425, “Histatin-derived monomeric and dimeric synthetic peptides show strong bactericidal activity towards multidrug-resistant Staphylococcus aureus in vivo” (Antimicrob Agents Chemother, 2007).

Positions of bridges follow the written chain, without caps; N, C: chain ends. Residues, ends and D or L forms follow the SMILES beside them. Chains are numbered I, II in the order given.

Data set [1] in a line: Ratio of drug level in infected thigh muscle to contralateral noninfected thigh muscle in multidrug-resistant Staphylococcus aureus 2141 infected Swiss mouse administered as [99m]technetium-radiolabeled peptide. It is filed as ADME, tissue-based. Conditions: in vivo. In short, it runs like this: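 99mTc-labelled peptides (2 to 5 MBq) injected intravenously into infected mice. Scintigraphic imaging at intervals. Ratio = accumulation in infected thigh muscle (target) over contralateral noninfected thigh muscle (nontarget).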

Data set [2] relates to Staphylococcus aureus. Kind of data set: Bactericidal activity against Staphylococcus aureus ATCC 25923 after 2 hrs. It counts as functional. Conditions: ATCC 25923, 2 h. In short, it runs like this:
(§1)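 1 × 10^6/ml bacteria in phosphate buffer with 1% (wt/vol) tryptic soybean broth exposed to various peptide amounts, 2 h at 37°C. Viable counts on DST plates. LC50 = concentration (μM) cutting viable bacteria by 50% versus no-peptide incubations. Means from at least three independent experiments.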

The test system of data set [3] is Staphylococcus aureus. Kind of data set: Bactericidal activity against multidrug-resistant Staphylococcus aureus 2141 isolate after 2 hrs. It counts as functional. Put shortly:
as §1

Data set [4] relates to Staphylococcus aureus. Kind of data set: Bactericidal activity against multidrug-resistant Staphylococcus aureus 2141 isolate infected iv dosed Swiss mouse assessed per gram of infected soft tissue after 24 hrs. It counts as functional. Put shortly: (§2)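 Mice infected with 0.1 ml saline containing 0.5 to 2.0 × 10^7 CFU. After 18 h, various peptide amounts given intravenously. Mice kept another 24 h, then sacrificed and viable bacteria counted. LC50 = μmol/g infected tissue cutting viable counts by 50% versus untreated mice. Means from at least three animals per peptide concentration.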

The subject of a further data set is Spleen. Kind of data set: Biodistribution in Swiss mouse spleen at 2 to 5 MBq, iv administered as [99m]technetium-radiolabeled peptide by scintigraphic imaging. Conditions: in vivo. It is filed as ADME, organism-based. Put shortly: (§3)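 Mice carry a thigh-muscle infection from 0.1 ml saline containing 0.5 to 2.0 × 10^7 CFU S. aureus. Peptides labelled with 99mTc (2 to 5 MBq) are injected intravenously and tracked by scintigraphic imaging. Radioactivity in bladder, kidneys, spleen, liver and infected muscle is given as % of injected dose, mean ± SD.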

The next data set relates to Liver. Kind of data set: Biodistribution in Swiss mouse liver at 2 to 5 MBq, iv administered as [99m]technetium-radiolabeled peptide by scintigraphic imaging. It counts as ADME, organism-based. To be noted: in vivo. In short, it runs like this:
as §3

Data set [5] is described as follows: Biodistribution in Staphylococcus aureus infected Swiss mouse thigh muscle at 2 to 5 MBq, iv administered as [99m]technetium-radiolabeled peptide by scintigraphic imaging. To be noted: in vivo. It is filed as ADME, organism-based, Muscle tissue. Put shortly:
as §3

Data set [6] relates to Staphylococcus aureus. Kind of data set: Bactericidal activity against Staphylococcus aureus ATCC 25923 infected iv dosed Swiss mouse assessed per gram of infected soft tissue after 24 hrs. It counts as functional. Put shortly: as §2
Another data set deals with Kidney. Kind of data set: Biodistribution in Swiss mouse kidney at 2 to 5 MBq, iv administered as [99m]technetium-radiolabeled peptide by scintigraphic imaging. It is filed as ADME, organism-based. To be noted: in vivo. In short, it runs like this: as §3
Data set [7] in a line: Biodistribution in Swiss mouse urinary bladder at 2 to 5 MBq, iv administered as [99m]technetium-radiolabeled peptide by scintigraphic imaging. It is filed as ADME, organism-based. Conditions: in vivo. Put shortly:
as §3

Another data set has as its system Mus musculus. Kind of data set: Metabolic stability in Swiss mouse at 2 to 5 MBq, iv administered as [99m]technetium-radiolabeled peptide by scintigraphic imaging. It counts as ADME, organism-based. Conditions: in vivo. Put shortly:
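After intravenous injection of 99mTc-labelled peptide (2 to 5 MBq) into thigh-infected mice, scintigraphic imaging follows clearance from the circulation. The value is the biological half-life in minutes, mean ± SD.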

Turning to `C[C@H](N)C(=O)N[C@@H](CCCCN)C(=O)N[C@@H](CCCNC(=N)N)C(=O)N[C@@H](Cc1c[nH]cn1)C(=O)N[C@@H](Cc1c[nH]cn1)C(=O)NCC(=O)N[C@@H](Cc1ccc(O)cc1)C(=O)N[C@@H](CCCCN)C(=O)N[C@@H](CCCNC(=N)N)C(=O)N[C@@H](CCCCN)C(=O)N[C@@H](Cc1ccccc1)C(=O)N[C@@H](Cc1c[nH]cn1)C(=O)O` (H-AKRHHGYKRKFH-OH), in data set [1], the Ratio was 1.8.
For the molecule `C[C@H](N)C(=O)N[C@@H](CCCCN)C(=O)N[C@@H](CCCNC(=N)N)C(=O)N[C@@H](Cc1cnc[nH]1)C(=O)N[C@@H](Cc1cnc[nH]1)C(=O)NCC(=O)N[C@@H](Cc1ccc(O)cc1)C(=O)N[C@@H](CCCCN)C(=O)N[C@@H](CCCNC(=N)N)C(=O)N[C@@H](CCCCN)C(=O)N[C@@H](Cc1ccccc1)C(=O)N[C@@H](Cc1cnc[nH]1)C(=O)O` (H-AKRHHGYKRKFH-OH), the LC50 with Staphylococcus aureus [2] amounted to 12.5 µM; with Staphylococcus aureus [3] it was 18.6 µM; in the data set with Staphylococcus aureus [4], 3 µmol/g.
As to `CC(C)C[C@H](NC(=O)[C@H](CO)NC(=O)[C@H](Cc1ccccc1)NC(=O)[C@H](CC(C)C)NC(=O)[C@H](CC(C)C)NC(=O)[C@H](CCCCN)NC(=O)[C@H](CCCCN)NC(=O)[C@H](Cc1ccccc1)NC(=O)[C@H](CC(C)C)NC(=O)[C@H](CCCNC(=N)N)NC(=O)[C@@H](N)CCCCN)C(=O)N[C@@H](CCCNC(=N)N)C(=O)N[C@@H](CCCCN)C(=O)N[C@@H](Cc1ccc(O)cc1)C(=O)O` (H-KRLFKKLLFSLRKY-OH), the Drug uptake is recorded as 3.1 %ID in the data set on Spleen; 10.7 %ID with Liver; 0.5 %ID in data set [5]; 24.9 %ID with Kidney; 23.8 %ID in [7]. Moreover, in [1], the Ratio worked out at 1.8. Moreover, the LC50 in the data set on Staphylococcus aureus [2] worked out at 4.2 µM; in the data set on Staphylococcus aureus [6] it was 1 µmol/g; in the data set on Staphylococcus aureus [3] it was 3.1 µM; with Staphylococcus aureus [4] it was 1.5 µmol/g. This molecule had a t1/2 with Mus musculus of 28.6 min.
For `CC(C)C[C@H](NC(=O)[C@H](CC(C)C)NC(=O)[C@H](Cc1ccccc1)NC(=O)[C@H](CC(C)C)NC(=O)[C@H](CC(C)C)NC(=O)[C@@H](N)CC(C)C)C(=O)N[C@@H](CCCCN)C(=O)N[C@@H](CCCCN)C(=O)N[C@@H](CCCNC(=N)N)C(=O)N[C@@H](CCCCN)C(=O)N[C@@H](CCCCN)C(=O)N[C@@H](CCCNC(=N)N)C(=O)N[C@@H](CCCCN)C(=O)N[C@@H](Cc1ccc(O)cc1)C(=O)O` (H-LLLFLLKKRKKRKY-OH), the Drug uptake in the data set on Spleen is 10.8 %ID; in the data set on Liver it was 12.8 %ID; in data set [5], 0.9 %ID; with Kidney it was 26 %ID; in data set [7], 14.6 %ID. The Ratio in [1] is recorded as 1.8. The LC50 with Staphylococcus aureus [2] turned out to be 51 µM; with Staphylococcus aureus [6], 2 µmol/g; in the data set on Staphylococcus aureus [3] it was 17.3 µM; with Staphylococcus aureus [4], 3 µmol/g. The molecule also yielded a t1/2 in the data set with Mus musculus of 38.8 min.
As to `C[C@H](N)C(=O)N[C@@H](CCCCN)C(=O)N[C@@H](CCCNC(=N)N)C(=O)N[C@@H](Cc1cnc[nH]1)C(=O)N[C@@H](Cc1cnc[nH]1)C(=O)NCC(=O)N[C@@H](Cc1ccc(O)cc1)C(=O)N[C@@H](CCCCN)C(=O)N[C@@H](CCCNC(=N)N)C(=O)N[C@@H](CCCCN)C(=O)N[C@@H](Cc1ccccc1)C(=O)N[C@@H](Cc1cnc[nH]1)C(=O)NCCCC[C@H](NC(=O)[C@H](Cc1cnc[nH]1)NC(=O)[C@H](Cc1ccccc1)NC(=O)[C@H](CCCCN)NC(=O)[C@H](CCCNC(=N)N)NC(=O)[C@H](CCCCN)NC(=O)[C@H](Cc1ccc(O)cc1)NC(=O)CNC(=O)[C@H](Cc1cnc[nH]1)NC(=O)[C@H](Cc1cnc[nH]1)NC(=O)[C@H](CCCNC(=N)N)NC(=O)[C@H](CCCCN)NC(=O)[C@H](C)N)C(N)=O` (I: H-AKRHHGYKRKFHK-NH2 / II: H-AKRHHGYKRKFH; amide I:13-II:C) [listing 1 of 2 here], in data set [1], the Ratio turned out to be 1.8.
Regarding `C[C@H](N)C(=O)N[C@@H](CCCCN)C(=O)N[C@@H](CCCNC(=N)N)C(=O)N[C@@H](Cc1cnc[nH]1)C(=O)N[C@@H](Cc1cnc[nH]1)C(=O)NCC(=O)N[C@@H](Cc1ccc(O)cc1)C(=O)N[C@@H](CCCCN)C(=O)N[C@@H](CCCNC(=N)N)C(=O)N[C@@H](CCCCN)C(=O)N[C@@H](Cc1ccccc1)C(=O)N[C@@H](Cc1cnc[nH]1)C(=O)NCCCC[C@H](NC(=O)[C@H](Cc1cnc[nH]1)NC(=O)[C@H](Cc1ccccc1)NC(=O)[C@H](CCCCN)NC(=O)[C@H](CCCNC(=N)N)NC(=O)[C@H](CCCCN)NC(=O)[C@H](Cc1ccc(O)cc1)NC(=O)CNC(=O)[C@H](Cc1cnc[nH]1)NC(=O)[C@H](Cc1cnc[nH]1)NC(=O)[C@H](CCCNC(=N)N)NC(=O)[C@H](CCCCN)NC(=O)[C@H](C)N)C(N)=O` (I: H-AKRHHGYKRKFHK-NH2 / II: H-AKRHHGYKRKFH; amide I:13-II:C) [listing 2 of 2 here], the LC50 in the data set with Staphylococcus aureus [2] turned out to be 49.8 µM; in the data set with Staphylococcus aureus [3], 38.9 µM; in the data set with Staphylococcus aureus [4] it was 3 µmol/g.
Consider `CC(C)C[C@H](NC(=O)[C@H](CO)NC(=O)[C@H](Cc1ccccc1)NC(=O)[C@H](CC(C)C)NC(=O)[C@H](CC(C)C)NC(=O)[C@H](CCCCN)NC(=O)[C@H](CCCCN)NC(=O)[C@H](Cc1ccccc1)NC(=O)[C@H](CC(C)C)NC(=O)[C@H](CCCNC(=N)N)NC(=O)[C@@H](N)CCCCN)C(=O)N[C@@H](CCCNC(=N)N)C(=O)N[C@@H](CCCCN)C(=O)N[C@@H](Cc1ccc(O)cc1)C(=O)NCCCC[C@H](NC(=O)[C@H](Cc1ccc(O)cc1)NC(=O)[C@H](CCCCN)NC(=O)[C@H](CCCNC(=N)N)NC(=O)[C@H](CC(C)C)NC(=O)[C@H](CO)NC(=O)[C@H](Cc1ccccc1)NC(=O)[C@H](CC(C)C)NC(=O)[C@H](CC(C)C)NC(=O)[C@H](CCCCN)NC(=O)[C@H](CCCCN)NC(=O)[C@H](Cc1ccccc1)NC(=O)[C@H](CC(C)C)NC(=O)[C@H](CCCNC(=N)N)NC(=O)[C@@H](N)CCCCN)C(N)=O` (I: H-KRLFKKLLFSLRKYK-NH2 / II: H-KRLFKKLLFSLRKY; amide I:15-II:C), for which the Drug uptake is 4 %ID with Spleen; 19.9 %ID with Liver; 0.8 %ID in [5]; 29.1 %ID with Kidney; 17 %ID in [7]. The Ratio in data set [1] came out at 1.8. In addition, the LC50 in the data set on Staphylococcus aureus [2] is 0.5 µM; in the data set with Staphylococcus aureus [6], 1 µmol/g; in the data set on Staphylococcus aureus [3], 0.4 µM; with Staphylococcus aureus [4] it was 1 µmol/g. The t1/2 in the data set on Mus musculus stood at 34 min.
For the molecule `CC(C)C[C@H](NC(=O)[C@H](CC(C)C)NC(=O)[C@H](Cc1ccccc1)NC(=O)[C@H](CC(C)C)NC(=O)[C@H](CC(C)C)NC(=O)[C@@H](N)CC(C)C)C(=O)N[C@@H](CCCCN)C(=O)N[C@@H](CCCCN)C(=O)N[C@@H](CCCNC(=N)N)C(=O)N[C@@H](CCCCN)C(=O)N[C@@H](CCCCN)C(=O)N[C@@H](CCCNC(=N)N)C(=O)N[C@@H](CCCCN)C(=O)N[C@@H](Cc1ccc(O)cc1)C(=O)NCCCC[C@H](NC(=O)[C@H](Cc1ccc(O)cc1)NC(=O)[C@H](CCCCN)NC(=O)[C@H](CCCNC(=N)N)NC(=O)[C@H](CCCCN)NC(=O)[C@H](CCCCN)NC(=O)[C@H](CCCNC(=N)N)NC(=O)[C@H](CCCCN)NC(=O)[C@H](CCCCN)NC(=O)[C@H](CC(C)C)NC(=O)[C@H](CC(C)C)NC(=O)[C@H](Cc1ccccc1)NC(=O)[C@H](CC(C)C)NC(=O)[C@H](CC(C)C)NC(=O)[C@@H](N)CC(C)C)C(N)=O` (I: H-LLLFLLKKRKKRKYK-NH2 / II: H-LLLFLLKKRKKRKY; amide I:15-II:C), the Drug uptake was 3.1 %ID in the data set with Spleen; 16.7 %ID in the data set on Liver; 0.6 %ID in data set [5]; 28.3 %ID in the data set on Kidney; 18.8 %ID in data set [7]. The Ratio in data set [1] came out at 1.8. Moreover, the LC50 was found to be 0.4 µM with Staphylococcus aureus [2], 5 µmol/g with Staphylococcus aureus [6], 0.4 µM with Staphylococcus aureus [3] and 2 µmol/g with Staphylococcus aureus [4]. The molecule further displayed a t1/2 in the data set on Mus musculus of 23.2 min.
